Source: ChEMBL document CHEMBL3856284, “Discovery, design and synthesis of 6H-anthra[1,9-cd]isoxazol-6-one scaffold as G9a inhibitor through a combination of shape-based virtual screening and structure-based molecular modification” (Bioorg Med Chem, 2016)
Calls of active or inactive are those of the source. The calls are words filed in the database; no cut-off is given here.

What was measured:
[1] = target: T1, Histone-lysine N-methyltransferase EHMT2 (Homo sapiens, UniProt Q96KQ7); assay: Inhibition of G9a (unknown origin) using biotinylated-histone H3 (1 to 21 residues)/S-adenosyl-methionine as substrate/methyl donor after 3 hrs by AlphaScreen assay
T1 sequence (Q96KQ7 whole entry): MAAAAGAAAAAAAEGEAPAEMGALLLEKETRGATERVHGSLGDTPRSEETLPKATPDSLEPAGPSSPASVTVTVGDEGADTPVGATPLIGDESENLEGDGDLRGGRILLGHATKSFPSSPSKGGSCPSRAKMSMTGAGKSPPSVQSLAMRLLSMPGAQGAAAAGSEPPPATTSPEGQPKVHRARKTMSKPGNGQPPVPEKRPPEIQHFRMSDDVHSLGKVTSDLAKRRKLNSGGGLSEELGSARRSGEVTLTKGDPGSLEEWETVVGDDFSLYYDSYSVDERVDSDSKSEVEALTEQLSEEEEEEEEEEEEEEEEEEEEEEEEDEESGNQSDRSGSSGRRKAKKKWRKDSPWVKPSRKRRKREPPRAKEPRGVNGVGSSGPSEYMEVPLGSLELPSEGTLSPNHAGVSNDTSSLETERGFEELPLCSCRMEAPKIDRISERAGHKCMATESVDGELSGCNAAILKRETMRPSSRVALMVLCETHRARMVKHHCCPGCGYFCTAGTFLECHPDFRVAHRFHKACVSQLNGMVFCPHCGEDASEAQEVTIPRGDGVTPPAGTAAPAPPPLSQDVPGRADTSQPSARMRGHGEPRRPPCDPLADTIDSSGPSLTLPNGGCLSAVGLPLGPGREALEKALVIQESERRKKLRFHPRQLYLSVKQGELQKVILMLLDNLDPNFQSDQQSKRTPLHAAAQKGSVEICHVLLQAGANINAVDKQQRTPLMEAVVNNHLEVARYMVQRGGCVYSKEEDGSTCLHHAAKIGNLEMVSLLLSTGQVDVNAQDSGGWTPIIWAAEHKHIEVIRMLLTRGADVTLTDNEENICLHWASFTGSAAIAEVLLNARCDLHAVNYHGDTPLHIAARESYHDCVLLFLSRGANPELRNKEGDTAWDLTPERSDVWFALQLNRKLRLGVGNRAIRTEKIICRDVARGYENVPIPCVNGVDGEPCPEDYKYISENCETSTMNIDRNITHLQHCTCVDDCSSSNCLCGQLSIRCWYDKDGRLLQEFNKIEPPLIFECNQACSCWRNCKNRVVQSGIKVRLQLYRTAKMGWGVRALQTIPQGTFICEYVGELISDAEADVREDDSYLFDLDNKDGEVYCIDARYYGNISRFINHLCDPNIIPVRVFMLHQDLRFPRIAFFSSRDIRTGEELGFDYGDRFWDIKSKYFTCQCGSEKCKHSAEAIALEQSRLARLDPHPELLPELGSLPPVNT
How it was run: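 AlphaScreen G9a assay. Compounds were first screened at 10 µM. IC50 came from concentration-response curves of ten escalating concentrations (0.1 nM–10 µM), using two independent experiments, reported as mean ± SD.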

[2] = Antiproliferative activity against human MCF7 cells assessed as inhibition of cell viability after 72 hrs by MTT assay; type: functional, cell-based; conditions: MCF7, 72 h
MCF7 [3] = assay: Induction of phenotypic changes in human MCF7 cells assessed as distortion at 4 uM after 24 hrs by inverted light microscopic method; type: functional, cell-based
How it was run: (§1)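 MCF-7 cells were incubated 24 h with 2, 4 or 8 µM compound, with an untreated group as control. Cell morphology (distortion, blebbing, shrinkage, rounding, necrosis) was examined under an inverted light microscope at ×200.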

MCF7 [4] = assay: Induction of necrosis in human MCF7 cells at 8 uM after 24 hrs by inverted light microscopic method; type: functional, cell-based; how it was run: as §1
MCF7 [5] = assay: Induction of phenotypic changes in human MCF7 cells at 2 uM after 24 hrs by inverted light microscopic method; type: functional, cell-based; how it was run: as §1
MCF7 [6] = assay: Induction of apoptosis in human MCF7 cells assessed as early apoptotic cells at 2 uM after 48 hrs by annexin V staining-based flow cytometric analysis (reference value: 0.5%); type: functional
MCF7 [7] = assay: Induction of apoptosis in human MCF7 cells assessed as necrotic cells at 2 uM after 48 hrs by annexin V staining-based flow cytometric analysis (reference value: 5.65%); type: functional
MCF7 [8] = assay: Induction of apoptosis in human MCF7 cells assessed as late apoptotic cells at 4 uM after 48 hrs by annexin V staining-based flow cytometric analysis (reference value: 11%); type: functional
MCF7 [9] = assay: Induction of apoptosis in human MCF7 cells assessed as viable cells at 4 uM after 48 hrs by annexin V staining-based flow cytometric analysis (reference value: 82.85%); type: functional; conditions: MCF7, 48 h, read-out: Activity
MCF7 [10] = assay: Induction of apoptosis in human MCF7 cells assessed as early apoptotic cells at 8 uM after 48 hrs by annexin V staining-based flow cytometric analysis (reference value: 0.5%); type: functional
MCF7 [11] = assay: Induction of apoptosis in human MCF7 cells assessed as viable cells at 8 uM after 48 hrs by annexin V staining-based flow cytometric analysis (reference value: 82.85%); type: functional; conditions: MCF7, 48 h, read-out: Activity
Mus musculus [12] = assay: Tmax in mouse at 10 mg/kg, po after 5 mins to 24 hrs by LC-MS/MS analysis; conditions: in vivo
Mus musculus [13] = assay: Cmax in mouse at 10 mg/kg, po after 5 mins to 24 hrs by LC-MS/MS analysis; conditions: in vivo
Mus musculus [14] = assay: Tmax in mouse at 10 mg/kg, iv after 2 mins to 24 hrs by LC-MS/MS analysis; conditions: in vivo
Mus musculus [15] = assay: Volume of distribution in mouse at 10 mg/kg, po after 5 mins to 24 hrs by LC-MS/MS analysis; conditions: in vivo

- IC50 [1]: 2.18 µM
- Tmax (Mus musculus [12]): 6.7 h
- Cmax (Mus musculus [13]): 70.7 ng/mL
- Tmax (Mus musculus [14]): 7.2 min
- Vd (Mus musculus [15]): 90.7 L/kg
Structure (SMILES): O=C1c2ccccc2-c2onc3c(N4CCCCC4)cc(NCCN4CCCC4)c1c23
- IC50 [2]: 4.52 µM
- Activity (MCF7 [3]): Active
- Activity (MCF7 [4]): Active
- Activity (MCF7 [5]): Active
- Activity (MCF7 [6]): 0.3%
- Activity (MCF7 [7]): 3.2%
- Activity (MCF7 [8]): 26.05%
- viability at 4 µM (MCF7 [9]): 70%
- Activity (MCF7 [10]): 2.75%
- viability at 8 µM (MCF7 [11]): 66.5%
